m5-HT2A agonist: mouse HTR2A agonism via beta-arrestin recruitment | P35363 | 0.66% of 360,000 active | activation, % at 7.6 µM | AID 624169 | CHO-K1 mHTR2A beta-arrestin complementation, luminescence; percent of 30 µM serotonin response;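 active = activation above a run cutoff, the mean activation of all tested compounds plus 3 SD, cut at about 14% in these data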;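 note: 0% = plate median of compound wells and 100% = 30 µM serotonin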
EBI2 antag: antagonists of human EBI2 receptor | AID 651636 | EBI2 beta-arrestin recruitment, luminescence, 7a,25-OHC stimulated | inhibition, % at 5 µM | 0.81% of 360,000 active; in the data active = inhibition above about 38%;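 note: enzyme fragment complementation signal reports receptor beta-arrestin coupling in cells; 0% = agonist plus DMSO wells and 100% = wells without agonist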
MC4R barr agon: agonists of human melanocortin 4 receptor (MC4R) beta-arrestin | P32245 | U2OS MC4R beta-arrestin complementation, luminescence; percent of melanotan II response, DMSO zero | activation, % at 8.9 µM | 0.98% of 360,000 active | AID 540308;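 active = activation above a per-plate cutoff, the mean activation of sample wells on that plate plus 3 SD, cut at about 8% in these data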
MC4R antag cAMP: human MC4R antagonism in cAMP assay; P32245; MC4R-expressing cells, MTII-stimulated cAMP, LANCE TR-FRET; inhibition, % at 6.5 µM; 0.48% of 360,000 active; AID 540295;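 active = inhibition above its plate's cutoff, the mean of tested wells on that plate plus 3 SD, cut at about 29% in these data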;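 note: 0% = Melanotan II alone and 100% = Melanotan II plus saturating MCL0020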
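system = U2OS cells with stable human MC4R expression | also added = Melanotan II challenge after compound preincubation | dosing = one concentration, 6.5 µM nominal | incubation = compound 30 min, challenge 1 h, detection 1 h | measured by = TR-FRET with Eu-cAMP and labeled anti-cAMP, 671 nm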
cAMP nonselect: counter-screen for MC4R antagonists: nonselective cAMP signaling inhibitors. shares compounds with MC4R antag cAMP. parental U2OS, forskolin cAMP, LANCE TR-FRET. inhibition, % at 6.5 µM. 26% of 1,600 active;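 active = mean inhibition over triplicates above the low-control well mean plus 3 SD, set per campaign, cut at about 13% in these data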;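 note: signal is single emission at 671 nm which falls as cellular cAMP rises; 0% = forskolin-stimulated wells and 100% = buffer without forskolin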
MC4R cAMP antag: human MC4R cAMP antagonism confirmation | shares compounds with MC4R antag cAMP | MC4R-expressing cells, MTII-stimulated cAMP, TR-FRET | inhibition, % at 6.5 µM | 27% of 1,600 active | AID 602195; in the data active = inhibition above about 29%;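 note: 0% = agonist stimulated wells alone and 100% = agonist stimulated wells plus saturating reference antagonist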
MC4R barr conf: human MC4R beta-arrestin agonism confirmation; shares compounds with MC4R barr agon; U2OS MC4R beta-arrestin recruitment, luminescence; scaled DMSO 0%, Melanotan II 100%; activation, % at 8.9 µM; 31% of 2,400 active; AID 602192;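 active = mean activation across replicates above the hit cutoff set in the earlier primary screen, cut at about 8% in these data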
MOR-DOR barr ag: activates mu-delta opioid heterodimer, MC4R agonist counter-screen. shares compounds with MC4R barr agon. U2OS PathHunter beta-arrestin, beta-gal luminescence; percent of deltorphin B response, DMSO zero. activation, % at 9.2 µM. 5.8% of 2,400 active;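 active = mean activation across replicates exceeds the hit threshold derived in the earlier primary screen, cut at about 18% in these data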;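 note: 100% = deltorphin B at 0.9 µM final and 0% = DMSO alone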
Target sequence (P35372 whole entry, looked up): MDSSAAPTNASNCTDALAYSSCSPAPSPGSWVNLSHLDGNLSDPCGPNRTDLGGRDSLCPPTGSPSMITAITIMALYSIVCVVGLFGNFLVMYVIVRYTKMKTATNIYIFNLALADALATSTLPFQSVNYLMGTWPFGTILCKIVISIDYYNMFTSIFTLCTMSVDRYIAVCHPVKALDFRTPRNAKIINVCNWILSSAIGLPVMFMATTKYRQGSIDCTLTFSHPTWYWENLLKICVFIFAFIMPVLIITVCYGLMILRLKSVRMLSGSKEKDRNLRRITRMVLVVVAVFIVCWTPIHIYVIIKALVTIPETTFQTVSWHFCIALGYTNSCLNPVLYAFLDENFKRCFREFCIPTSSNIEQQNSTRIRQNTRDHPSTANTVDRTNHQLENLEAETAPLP
Target sequence (P41143 whole entry, looked up): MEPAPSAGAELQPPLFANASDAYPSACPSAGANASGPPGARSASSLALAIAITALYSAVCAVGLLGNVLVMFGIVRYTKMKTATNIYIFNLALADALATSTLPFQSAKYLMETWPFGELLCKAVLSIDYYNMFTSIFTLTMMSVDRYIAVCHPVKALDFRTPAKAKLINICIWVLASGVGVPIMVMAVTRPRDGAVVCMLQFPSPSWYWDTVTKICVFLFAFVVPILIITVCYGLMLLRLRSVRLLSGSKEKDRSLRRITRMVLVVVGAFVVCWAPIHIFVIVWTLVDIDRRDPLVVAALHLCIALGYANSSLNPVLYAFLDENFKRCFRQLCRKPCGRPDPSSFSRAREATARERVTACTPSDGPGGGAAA
EBI2 antag conf: EBI2 (human) antagonism, single concentration confirmation; shares compounds with EBI2 antag; EBI2 beta-arrestin luminescence, 7a,25-OHC antagonism; inhibition, % at 5 µM; 29% of 2,400 active;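 active = inhibition of at least 50%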
EBI2 agonist: counter-screen for EBI2 antagonists: EBI2 agonist activity; AID 652000; 2,400 tested, under 10 active; shares compounds with EBI2 antag; EBI2-expressing cells, agonist mode, luminescence, 60 min; 0% vehicle, 100% 7α,25-dihydroxycholesterol control; activation, % at 5 µM;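 active = activation of at least 50%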
bGal cs: counter-screen for EBI2 antagonists: E. coli beta-galactosidase inhibition; shares compounds with EBI2 antag; purified beta-galactosidase, luminescent Galacton Star, 15 min; inhibition, % at 5 µM; 1% of 2,400 active; AID 652176;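 active = replicate-average signal at least 3 plate SD below neutral wells, shown as high inhibition, flagging enzyme-inhibiting false positives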;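 note: 0% = DMSO wells with enzyme and 100% = wells lacking enzyme; higher means stronger loss of beta-gal luminescence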
* marks the source's active call; other numbers are inactive results; nt = no result given. An excerpt weighted towards active compounds, which were near 2.8% of everything screened.

SMILES | m5-HT2A agonist | EBI2 antag | MC4R barr agon | MC4R antag cAMP | MC4R barr conf | MOR-DOR barr ag | others
CCOC(=O)c1ccc(N=c2sc(C(=O)OC)cc(=O)n2-c2ccc(C(=O)OCC)cc2)cc1 | 6 | 79* | 1 | 32* | nt | nt | cAMP nonselect=6;MC4R cAMP antag=18;EBI2 antag conf=74*;EBI2 agonist=1;bGal cs=7
Cc1cc(C)nc(Nc2n[nH]c(COc3ccc4ccccc4c3)n2)n1 | 3 | 12 | 16* | 0 | 0 | 3
Cc1ccc(OCC(=O)NC(=S)Nc2ccc3c4c(cccc24)CC3)cc1 | -4 | -13 | 13* | 39* | 12* | 3 | cAMP nonselect=7;MC4R cAMP antag=14
O=C1c2cc([N+](=O)[O-])ccc2-c2cc(Br)c(N=C(NO)C(F)(F)F)cc21 | -7 | -5 | 14* | 35* | 13* | 6 | cAMP nonselect=-3;MC4R cAMP antag=-4
Cc1c(Cl)cccc1NC(=O)CNC(=O)C1CCN(C(=O)Nc2ccccc2)CC1 | 5 | 4 | 1 | 17 | nt | nt
Cc1cc(C#N)c(C)c(SCc2[nH]nc3c2C(c2ccccc2)C(C#N)=C(N)O3)n1 (stereo not given) | 1 | 68* | 1 | 31* | nt | nt | cAMP nonselect=4;MC4R cAMP antag=-6;EBI2 antag conf=55*;EBI2 agonist=0;bGal cs=7
NS(=O)(=O)c1ccc(CCNc2nc3c(-c4cccc(F)c4)nnn3c3ccccc23)cc1 | -2 | -6 | 15* | -51 | 11* | 13
Cc1ccc(CN(C)C(=O)c2cccc(S(=O)(=O)N3CCc4ccccc4C3)c2)o1 | -11 | 0 | -3 | 9 | nt | nt
Cc1ccc(Cn2cc(CN3CC(N4CCN(Cc5cccc(C)c5)CC4)CS3(=O)=O)nn2)cc1 (stereo not given) | 5 | 4 | nt | nt | nt | nt
CC1CCCCC12NC(=O)N(CC(=O)N1CCN(C(=O)c3cccs3)CC1)C2=O (stereo not given) | 4 | -11 | -2 | 2 | nt | nt
COc1cccc(C(=O)C(C#N)=C(SC)SC)c1 | 3 | 6 | 24* | 42* | 14* | 19* | cAMP nonselect=10;MC4R cAMP antag=23
CCc1ccc(C(=O)COC(=O)c2cnc(C)cn2)cc1 | -5 | 5 | -2 | 5 | nt | nt
O=C(Nc1ccc(-c2nc3ccccc3o2)cc1)c1ccc2c(c1)OCO2 | 1 | 8 | 20* | 30* | 12* | 7 | cAMP nonselect=1;MC4R cAMP antag=-8
Cc1ccc(Nc2nc(-c3cccnc3)nc3ccccc23)cc1 | -6 | 13 | -1 | 5 | nt | nt
COc1ccc(COc2ccsc2C(=O)Nc2ccc(Cl)c(Cl)c2)cc1 | -5 | 18 | 12* | -6 | 25* | 3
CCC(=O)OC1(C)C(=O)C2=COC(c3ccc(OC)cc3)=CC2=C(Br)C1=O (stereo not given) | 2 | -5 | -1 | 16 | nt | nt
COc1ccc(C(=O)N/N=C/c2ccc(OC)c(COc3ccc(F)cc3F)c2)cc1 | -10 | 16 | -1 | 4 | nt | nt
COc1cccc(Nc2nc(-c3sc(C)nc3C)cs2)c1 | -3 | 48* | 1 | 29* | nt | nt | cAMP nonselect=0;MC4R cAMP antag=6;EBI2 antag conf=59*;EBI2 agonist=1;bGal cs=4
CCCCCCCCCCOC(=O)Cn1c(COc2ccccc2)[n+](C)c2ccccc21 | -7 | 8 | 18* | -4 | 29* | 23*
CC1(C(=O)NS(=O)(=O)Cc2cccc(Cl)c2)CCN1C(=O)CC1CCCC1 (stereo not given) | 0 | 7 | 1 | 4 | nt | nt
S=c1[nH]nc(COc2ccccc2)n1/N=C/c1c(Cl)cccc1Cl | 2 | 2 | 11* | 6 | 2 | 4
O=C(Nc1ccc(N2CCOCC2)cc1)C1(S(=O)(=O)c2ccccc2)CC1 | -2 | 0 | 1 | -8 | nt | nt
O=c1[nH]c(CN2CCN(C/C=C/c3ccccc3)CC2)nc2ccccc12 | -9 | 21 | -1 | 15 | nt | nt
CC1CN(C(=S)Nc2ccc(SC(F)F)cc2)CC(C)O1 (stereo not given) | -2 | -2 | -1 | 1 | nt | nt
CC(C)N=C(N)N=C(N)Nc1ccc(Cl)cc1 | -9 | -6 | -1 | 12 | nt | nt
SMILES | m5-HT2A agonist | EBI2 antag | MC4R barr agon | MC4R antag cAMP | MC4R barr conf | MOR-DOR barr ag | others
O=C(Nc1nc2ccc(SC(F)F)cc2s1)c1ccc(NS(=O)(=O)c2ccc(F)c(F)c2)cc1 | 11 | -3 | 35* | 37* | 34* | 3 | cAMP nonselect=2;MC4R cAMP antag=-3
O=C(Nc1cccc(-c2csc(Nc3cccc(C(F)(F)F)c3)n2)c1)c1ccccc1 | 0 | 46* | 2 | 42* | nt | nt | cAMP nonselect=2;MC4R cAMP antag=16;EBI2 antag conf=23;EBI2 agonist=-1;bGal cs=-15
COc1ccc(C(=O)Nc2nnc(Cc3ccccc3)s2)c(OC)c1 | 6 | 13 | 15* | -10 | -1 | 7
O=Nc1c(-c2c(O)[nH]c3cc(Br)ccc23)[nH]c2ccccc12 | -5 | 26 | 14* | 62* | 0 | 3 | cAMP nonselect=5;MC4R cAMP antag=56*
O=S(=O)(N(Cc1ccccc1)[C@H](CO)Cc1ccccc1)N(Cc1ccccc1)[C@H](CO)Cc1ccccc1 | 2 | 14 | 28* | 14 | 7 | 6
O=C(CN1CCN(c2ccccc2)CC1)NC(=O)NCc1ccccc1 | 3 | -9 | 14* | 5 | 5 | 2
O=C(c1[nH]c(C(F)(F)F)nc1-c1ccccc1)N1CCN(c2ncc(C(F)(F)F)cc2Cl)CC1 | 11 | -4 | nt | nt | nt | nt
CCCCNc1c(-c2cccc(-c3cc(C(C)=O)cs3)c2)nc2ccc(C)cn12 | 10 | -12 | 19* | 50* | 24* | 7 | cAMP nonselect=9;MC4R cAMP antag=19
O=C(c1ccncc1)N1CCN(c2ccc(F)cc2)CC1 | -1 | -4 | -2 | 8 | nt | nt
Cc1nc(N2CCC(C)CC2)c2c(C)c(C(=O)Nc3ccccc3C(F)(F)F)sc2n1 | 5 | 45* | 2 | 30* | nt | nt | cAMP nonselect=2;MC4R cAMP antag=18;EBI2 antag conf=15;EBI2 agonist=0;bGal cs=-10
COc1cccc(-c2cnc(C(O)c3cc(C)cc(C)c3)[nH]2)c1 (stereo not given) | 4 | -5 | -2 | -2 | nt | nt
CC(=O)Nc1sc2c(c1C#N)CCCCC2 | -6 | 10 | -1 | 9 | nt | nt
CCOc1ccccc1NC(=O)Cn1nnc(-c2ccc(OCC)c(OCC)c2)n1 | 0 | 5 | 9.7* | -1 | 3 | 4
N/C(=N\c1nc2ccccc2o1)NC(=O)c1ccccc1 | 0 | -2 | 14* | 15 | 3 | 5
